Results taken from PMC4929832 (Nature, 2016).

Columns and labels:
P38-ALPHA = P38-ALPHA (Homo sapiens, UniProt Q16539); experiment: kinase panel; format: biochemical
PAK3 = PAK3 (Homo sapiens, UniProt O75914); experiment: kinase panel; format: biochemical
TAOK3 = TAOK3 (Homo sapiens, UniProt Q9H2K8); experiment: kinase panel; format: biochemical
SRMS = SRMS (Homo sapiens, UniProt Q9H3Y6); experiment: kinase panel; format: biochemical
[1] = system: L858R/T790M/C797S mutant lung tumors (genetically engineered mice); experiment: Mouse efficacy study, tumor volume by MRI; format: in vivo; conditions: EAI045 and cetuximab
How it was run: (§1)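 Transgenic lung tumors were induced at 6 weeks of age: exon19del/T790M mice by doxycycline diet, L858R/T790M/C797S mice by intranasal Ad-Cre. The test compound in 10% NMP/90% PEG-300 was given at 60 mg/kg daily by oral gavage. […] MRI ran at baseline and every 2 weeks, and tumor volume was quantified in 3D at 4 weeks. Cohorts were non-blinded and not randomized.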

PKC-IOTA = PKC-IOTA (Homo sapiens, UniProt P41743); experiment: kinase panel; format: biochemical
AXL = AXL (Homo sapiens, UniProt P30530); experiment: kinase panel; format: biochemical
EPH-A5 = EPH-A5 (Homo sapiens, UniProt P54756); experiment: kinase panel; format: biochemical
LCK = LCK (Homo sapiens, UniProt P06239); experiment: kinase panel; format: biochemical
SRPK2 = SRPK2 (Homo sapiens, UniProt P78362); experiment: kinase panel; format: biochemical
Dopamine D2 receptor = Dopamine D2 receptor (Homo sapiens, UniProt P14416); experiment: Dopamine D2 receptor assay; format: binding
EGFR = EGFR (Homo sapiens, UniProt P00533); experiment: kinase panel; format: biochemical
BRAF = BRAF (Homo sapiens, UniProt P15056); experiment: kinase panel; format: biochemical
CDK6-CYCLIND3 = CDK6-CYCLIND3 (Homo sapiens, UniProt Q00534); experiment: kinase panel; format: biochemical
DYRK3 = DYRK3 (Homo sapiens, UniProt O43781); experiment: kinase panel; format: biochemical
AMP-A1B1G1 = AMP-A1B1G1 (Homo sapiens, UniProt Q13131); experiment: kinase panel; format: biochemical
DYRK4 = DYRK4 (Homo sapiens, UniProt Q9NR20); experiment: kinase panel; format: biochemical
JNK3 = JNK3 (Homo sapiens, UniProt P53779); experiment: kinase panel; format: biochemical
MAP4K5 = MAP4K5 (Homo sapiens, UniProt Q9Y4K4); experiment: kinase panel; format: biochemical
TTK = TTK (Homo sapiens, UniProt P33981); experiment: kinase panel; format: biochemical
Alpha1A adrenergic = Alpha1A adrenergic (Homo sapiens, UniProt P35348); experiment: Alpha1A adrenergic calcium flux assay; format: cell-based
PAK5 = PAK5 (Homo sapiens, UniProt Q9P286); experiment: kinase panel; format: biochemical
EPH-B4 = EPH-B4 (Homo sapiens, UniProt P54760); experiment: kinase panel; format: biochemical
CLK2 = CLK2 (Homo sapiens, UniProt P49760); experiment: kinase panel; format: biochemical
[2] = system: exon19del/T790M EGFR mutant lung tumors (genetically engineered mice); experiment: Mouse efficacy study, tumor volume by MRI; format: in vivo; conditions: EAI045 60 mg/kg with cetuximab 1 mg I.P. every other day
How it was run: as §1

CDK9-CYCLINT1 = CDK9-CYCLINT1 (Homo sapiens, UniProt P50750); experiment: kinase panel; format: biochemical
JAK1 = JAK1 (Homo sapiens, UniProt P23458); experiment: kinase panel; format: biochemical
SRPK1 = SRPK1 (Homo sapiens, UniProt Q96SB4); experiment: kinase panel; format: biochemical
EPH-B1 = EPH-B1 (Homo sapiens, UniProt P54762); experiment: kinase panel; format: biochemical
[3] = target: Pregnane X Receptor (PXR; SXR) (Homo sapiens, UniProt O75469); experiment: Pregnane X Receptor; format: binding
PKC-GAMMA = PKC-GAMMA (Homo sapiens, UniProt P05129); experiment: kinase panel; format: biochemical
ITK = ITK (Homo sapiens, UniProt Q08881); experiment: kinase panel; format: biochemical
CK2 = experiment: kinase panel; format: biochemical; conditions: CK2, 1 μM
TNK2 = TNK2 (Homo sapiens, UniProt Q07912); experiment: kinase panel; format: biochemical
LYNB = LYNB (Homo sapiens, UniProt P07948); experiment: kinase panel; format: biochemical
SLK = SLK (Homo sapiens, UniProt Q9H2G2); experiment: kinase panel; format: biochemical
HASPIN = HASPIN (Homo sapiens, UniProt Q8TF76); experiment: kinase panel; format: biochemical
EPH-A4 = EPH-A4 (Homo sapiens, UniProt P54764); experiment: kinase panel; format: biochemical
MSK1 = MSK1 (Homo sapiens, UniProt O75582); experiment: kinase panel; format: biochemical
ROCK2 = ROCK2 (Homo sapiens, UniProt O75116); experiment: kinase panel; format: biochemical
ALK5 = ALK5 (Homo sapiens, UniProt P36897); experiment: kinase panel; format: biochemical

Sequence of EPH-B1 (P54762 18-984): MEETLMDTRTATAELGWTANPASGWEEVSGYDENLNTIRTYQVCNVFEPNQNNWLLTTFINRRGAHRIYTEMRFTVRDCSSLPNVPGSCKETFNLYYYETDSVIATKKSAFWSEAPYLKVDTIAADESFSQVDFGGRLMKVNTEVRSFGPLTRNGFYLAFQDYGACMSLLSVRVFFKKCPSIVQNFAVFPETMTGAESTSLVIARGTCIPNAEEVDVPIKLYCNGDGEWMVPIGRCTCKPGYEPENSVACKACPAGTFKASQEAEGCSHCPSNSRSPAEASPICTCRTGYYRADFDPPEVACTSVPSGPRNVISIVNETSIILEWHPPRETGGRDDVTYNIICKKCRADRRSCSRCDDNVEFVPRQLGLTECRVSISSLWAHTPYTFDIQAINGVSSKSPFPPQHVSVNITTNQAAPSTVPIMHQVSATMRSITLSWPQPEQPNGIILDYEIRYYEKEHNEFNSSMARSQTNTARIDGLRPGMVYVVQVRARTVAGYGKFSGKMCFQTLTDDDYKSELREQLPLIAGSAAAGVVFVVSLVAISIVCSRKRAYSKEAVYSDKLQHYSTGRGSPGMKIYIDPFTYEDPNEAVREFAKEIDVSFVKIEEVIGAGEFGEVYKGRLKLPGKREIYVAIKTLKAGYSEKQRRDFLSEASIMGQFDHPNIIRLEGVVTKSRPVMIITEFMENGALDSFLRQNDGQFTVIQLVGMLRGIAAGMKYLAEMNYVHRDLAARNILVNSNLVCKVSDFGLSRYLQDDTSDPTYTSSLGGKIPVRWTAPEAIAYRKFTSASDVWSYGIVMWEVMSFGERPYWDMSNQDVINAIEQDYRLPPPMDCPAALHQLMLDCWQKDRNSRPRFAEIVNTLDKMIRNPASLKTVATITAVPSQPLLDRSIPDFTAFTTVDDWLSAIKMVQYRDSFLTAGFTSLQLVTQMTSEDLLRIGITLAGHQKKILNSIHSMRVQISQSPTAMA
Sequence of LCK (P06239 whole entry): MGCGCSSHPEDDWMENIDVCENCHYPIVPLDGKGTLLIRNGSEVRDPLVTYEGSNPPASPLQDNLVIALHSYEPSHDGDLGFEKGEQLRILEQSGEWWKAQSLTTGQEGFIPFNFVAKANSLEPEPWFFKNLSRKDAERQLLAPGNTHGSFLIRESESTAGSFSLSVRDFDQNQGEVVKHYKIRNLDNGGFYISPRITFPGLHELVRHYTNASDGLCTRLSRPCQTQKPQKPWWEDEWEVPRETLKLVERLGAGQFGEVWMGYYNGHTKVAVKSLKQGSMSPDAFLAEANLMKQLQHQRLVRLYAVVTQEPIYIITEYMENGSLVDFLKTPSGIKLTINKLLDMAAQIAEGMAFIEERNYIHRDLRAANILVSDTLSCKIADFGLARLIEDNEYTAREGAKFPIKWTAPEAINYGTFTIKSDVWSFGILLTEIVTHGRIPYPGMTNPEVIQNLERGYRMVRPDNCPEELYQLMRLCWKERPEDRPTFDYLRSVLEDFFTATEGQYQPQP
Sequence of PAK5 (Q9P286 whole entry): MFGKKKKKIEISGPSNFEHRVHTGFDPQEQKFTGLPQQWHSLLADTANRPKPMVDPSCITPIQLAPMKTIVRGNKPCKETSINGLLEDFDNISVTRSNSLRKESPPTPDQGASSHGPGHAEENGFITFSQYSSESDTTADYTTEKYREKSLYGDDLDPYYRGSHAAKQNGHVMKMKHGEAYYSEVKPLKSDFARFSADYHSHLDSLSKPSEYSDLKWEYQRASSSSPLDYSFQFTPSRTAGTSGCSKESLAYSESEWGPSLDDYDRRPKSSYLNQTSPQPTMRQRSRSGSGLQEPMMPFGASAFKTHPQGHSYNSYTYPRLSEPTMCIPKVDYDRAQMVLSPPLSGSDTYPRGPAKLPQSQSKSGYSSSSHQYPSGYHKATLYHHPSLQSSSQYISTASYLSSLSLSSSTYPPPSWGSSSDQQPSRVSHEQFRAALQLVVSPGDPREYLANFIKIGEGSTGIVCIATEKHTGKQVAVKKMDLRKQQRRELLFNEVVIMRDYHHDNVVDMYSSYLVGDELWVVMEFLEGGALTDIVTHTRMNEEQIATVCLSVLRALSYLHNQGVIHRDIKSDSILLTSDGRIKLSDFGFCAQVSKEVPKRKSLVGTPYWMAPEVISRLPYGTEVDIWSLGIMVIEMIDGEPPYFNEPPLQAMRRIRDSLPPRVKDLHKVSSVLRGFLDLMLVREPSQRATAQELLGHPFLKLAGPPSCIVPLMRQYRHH
Sequence of ITK (Q08881 whole entry): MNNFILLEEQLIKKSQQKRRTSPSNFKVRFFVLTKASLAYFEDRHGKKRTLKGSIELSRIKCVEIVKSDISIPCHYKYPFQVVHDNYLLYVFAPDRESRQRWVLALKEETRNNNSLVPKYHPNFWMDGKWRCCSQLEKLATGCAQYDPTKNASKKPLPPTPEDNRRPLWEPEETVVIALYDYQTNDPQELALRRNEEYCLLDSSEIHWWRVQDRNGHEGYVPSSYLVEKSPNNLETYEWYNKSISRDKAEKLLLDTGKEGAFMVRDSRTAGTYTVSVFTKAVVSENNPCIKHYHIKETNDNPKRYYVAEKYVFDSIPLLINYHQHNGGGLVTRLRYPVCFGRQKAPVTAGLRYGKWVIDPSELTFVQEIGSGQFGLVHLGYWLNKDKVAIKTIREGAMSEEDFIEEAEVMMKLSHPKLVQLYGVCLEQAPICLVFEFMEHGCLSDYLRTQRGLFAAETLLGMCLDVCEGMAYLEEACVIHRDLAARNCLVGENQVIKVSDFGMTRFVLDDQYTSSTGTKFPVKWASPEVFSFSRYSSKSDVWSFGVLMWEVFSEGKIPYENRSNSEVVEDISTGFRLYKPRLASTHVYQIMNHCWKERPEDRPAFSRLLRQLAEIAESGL
Sequence of DYRK4 (Q9NR20 whole entry): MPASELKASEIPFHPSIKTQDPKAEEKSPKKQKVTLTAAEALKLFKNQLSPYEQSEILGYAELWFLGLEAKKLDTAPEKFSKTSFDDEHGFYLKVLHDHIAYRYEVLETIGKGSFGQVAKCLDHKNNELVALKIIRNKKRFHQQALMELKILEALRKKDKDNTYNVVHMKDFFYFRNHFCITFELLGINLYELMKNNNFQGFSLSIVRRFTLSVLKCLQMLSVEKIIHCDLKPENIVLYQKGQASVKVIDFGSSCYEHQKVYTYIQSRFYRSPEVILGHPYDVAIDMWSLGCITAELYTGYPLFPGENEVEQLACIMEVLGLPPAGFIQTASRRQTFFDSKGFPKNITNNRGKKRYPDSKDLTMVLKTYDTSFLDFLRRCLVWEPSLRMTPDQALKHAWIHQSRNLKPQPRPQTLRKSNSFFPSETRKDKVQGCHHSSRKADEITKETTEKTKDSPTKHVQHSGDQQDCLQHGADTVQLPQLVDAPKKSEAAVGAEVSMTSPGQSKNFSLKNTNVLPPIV
Sequence of ROCK2 (O75116 whole entry): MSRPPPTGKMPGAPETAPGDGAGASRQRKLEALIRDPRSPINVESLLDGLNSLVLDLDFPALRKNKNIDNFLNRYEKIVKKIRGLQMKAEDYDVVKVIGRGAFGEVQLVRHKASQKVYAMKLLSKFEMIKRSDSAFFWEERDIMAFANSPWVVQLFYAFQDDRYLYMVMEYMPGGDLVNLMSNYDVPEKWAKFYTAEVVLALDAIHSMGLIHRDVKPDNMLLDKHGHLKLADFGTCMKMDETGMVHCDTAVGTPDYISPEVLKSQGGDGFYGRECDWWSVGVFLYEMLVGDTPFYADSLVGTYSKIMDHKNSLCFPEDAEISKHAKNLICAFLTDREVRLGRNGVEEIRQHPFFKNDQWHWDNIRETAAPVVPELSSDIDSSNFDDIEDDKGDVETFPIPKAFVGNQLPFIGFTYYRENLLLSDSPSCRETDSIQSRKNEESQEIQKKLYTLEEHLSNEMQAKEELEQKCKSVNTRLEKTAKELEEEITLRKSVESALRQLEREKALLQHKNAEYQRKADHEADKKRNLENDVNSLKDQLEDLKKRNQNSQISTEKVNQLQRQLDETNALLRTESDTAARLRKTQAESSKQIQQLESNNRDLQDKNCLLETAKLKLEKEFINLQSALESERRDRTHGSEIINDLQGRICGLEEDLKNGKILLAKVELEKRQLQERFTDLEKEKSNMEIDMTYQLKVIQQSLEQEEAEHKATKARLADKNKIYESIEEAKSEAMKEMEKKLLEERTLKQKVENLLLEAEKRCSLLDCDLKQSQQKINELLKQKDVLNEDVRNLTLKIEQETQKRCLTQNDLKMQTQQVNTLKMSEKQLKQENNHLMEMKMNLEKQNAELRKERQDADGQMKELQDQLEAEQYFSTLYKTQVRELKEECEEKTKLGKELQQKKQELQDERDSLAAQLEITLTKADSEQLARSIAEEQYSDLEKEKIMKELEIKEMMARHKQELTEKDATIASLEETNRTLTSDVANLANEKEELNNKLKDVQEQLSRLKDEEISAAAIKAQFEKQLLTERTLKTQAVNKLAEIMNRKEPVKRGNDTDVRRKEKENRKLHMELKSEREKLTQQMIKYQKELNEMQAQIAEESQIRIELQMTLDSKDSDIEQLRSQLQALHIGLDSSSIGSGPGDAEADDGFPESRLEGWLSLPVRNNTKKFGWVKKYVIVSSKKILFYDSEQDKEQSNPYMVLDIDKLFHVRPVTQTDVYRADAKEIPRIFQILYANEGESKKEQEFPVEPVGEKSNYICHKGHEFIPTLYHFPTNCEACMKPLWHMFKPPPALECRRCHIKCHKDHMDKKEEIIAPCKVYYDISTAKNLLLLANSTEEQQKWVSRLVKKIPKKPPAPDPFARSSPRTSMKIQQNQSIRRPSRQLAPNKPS

Structure (SMILES): O=C(Nc1nccs1)C(c1cc(F)ccc1O)N1Cc2ccccc2C1=O (centres unmarked) [EAI045, 2-(5-fluoro-2-hydroxyphenyl)-2-(1-oxo-2,3-dihydro-1H-isoindol-2-yl)-N-(1,3-thiazol-2-yl)acetamide]
- inhibition at 1 µM (P38-ALPHA): 0%
- inhibition at 1 µM (PAK3): 0%
- inhibition at 1 µM (TAOK3): 0%
- inhibition at 1 µM (SRMS): 0%
- tumor response [1]: marked tumor shrinkage
- inhibition at 1 µM (PKC-IOTA): 0%
- inhibition at 1 µM (AXL): 4%
- inhibition at 1 µM (EPH-A5): 4%
- inhibition at 1 µM (LCK): 0%
- inhibition at 1 µM (SRPK2): 10%
- IC50 (Dopamine D2 receptor): > 30 µM
- inhibition at 1 µM (EGFR): 7%
- inhibition at 1 µM (BRAF): 0%
- inhibition at 1 µM (CDK6-CYCLIND3): 2%
- inhibition at 1 µM (DYRK3): 2%
- inhibition at 1 µM (AMP-A1B1G1): 1%
- inhibition at 1 µM (DYRK4): 1%
- inhibition at 1 µM (JNK3): 0%
- inhibition at 1 µM (MAP4K5): 13%
- inhibition at 1 µM (TTK): 0%
- IC50 (Alpha1A adrenergic): > 30 µM
- inhibition at 1 µM (PAK5): 0%
- inhibition at 1 µM (EPH-B4): 0%
- inhibition at 1 µM (CLK2): 1%
- tumor response [2]: failed to respond
- inhibition at 1 µM (CDK9-CYCLINT1): 6%
- inhibition at 1 µM (JAK1): 0%
- inhibition at 1 µM (SRPK1): 0%
- inhibition at 1 µM (EPH-B1): 0%
- IC50 [3]: 7 µM
- inhibition at 1 µM (PKC-GAMMA): 0%
- inhibition at 1 µM (ITK): 0%
- % inhibition (CK2): 0%
- inhibition at 1 µM (TNK2): 2%
- inhibition at 1 µM (LYNB): 3%
- inhibition at 1 µM (SLK): 0%
- inhibition at 1 µM (HASPIN): 1%
- inhibition at 1 µM (EPH-A4): 0%
- inhibition at 1 µM (MSK1): 0%
- inhibition at 1 µM (ROCK2): 0%
- inhibition at 1 µM (ALK5): 0%
